Results reported in ChEMBL document CHEMBL5385938 (J Med Chem, 2024).
Active and inactive are the calls of the source. The calls are words filed in the database; no cut-off is given here.

Legend:
SK-BR-3 = experiment: Cytotoxicity against human SK-BR-3 cells harboring wildtype PI3Kalpha assessed as reduction in cell viability incubated for 72 hrs by CellTiter-Glo 2.0 luminescent cell viability assay; format: functional, cell-based; conditions: SK-BR-3, 72 h
[1] = Metabolic stability in pooled human hepatocytes assessed as intrinsic clearance; format: ADME, Liver, Hepatocyte; conditions: read-out: CLH
T47D = experiment: Cytotoxicity against human T47D cells harboring PI3Kalpha H1047R mutant assessed as reduction in cell viability incubated for 72 hrs by CellTiter-Glo 2.0 luminescent cell viability assay; format: functional, cell-based
[2] = Selectivity ratio of IC50 for cytotoxicity against human SK-BR-3 cells harboring wild type PI3Kalpha to IC50 for cytotoxicity against human T47D cells harboring PI3Kalpha H1047R mutant; format: functional
[3] = target: T1, Phosphatidylinositol 4,5-bisphosphate 3-kinase catalytic subunit alpha isoform (Homo sapiens, UniProt P42336, H1047R); experiment: Inhibition of PI3Kalpha H1047R mutant (unknown origin) using PI(4,5)P2:PS as substrate incubated in presence of ATP by ADP-Glo assay
[4] = Half-life in CD-1 mouse at 3 mg/kg, iv measured upto 24 hrs; format: ADME, organism-based; conditions: in vivo
[5] = Half-life in Beagle dog at 2 mg/kg, iv measured upto 24 hrs; format: ADME, organism-based, Canis lupus familiaris; conditions: in vivo
HCC1954 [6] = experiment: Antitumor activity against ER-/HER2+ human HCC1954 cells harboring endogenous PI3Kalpha H1047R mutant xenografted in NOD.CB17-Prkdcscid/NCrCr mouse assessed as tumor regression at 80 mg/kg, ip administered twice daily for 14 days relative to control; format: functional; conditions: time 14 day
Method in brief: (§1)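 HCC1954 xenograft mice (ER-/HER2+ breast line, endogenous PI3Kα H1047R) were dosed IP for 14 days, at 100 mg/kg qd or 80 mg/kg b.i.d. Read-out was tumor growth inhibition or regression (%).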

Mus musculus = experiment: In vivo inhibition of AKT phosphorylation in NOD.CB17-Prkdcscid/NCrCr mouse xenografted with ER-/HER+ human HCC1954 cells harboring PI3Kalpha H1047R mutant at 100 to 300 mg/kg, po measured upto 8 hrs by immunoblotting analysis; format: functional, organism-based; conditions: dose 100-300 mg/kg
[7] = Volume of distribution at steady state in Beagle dog at 10 mg/kg, po or 2 mg/kg, iv measured upto 24 hrs; format: ADME, organism-based, Canis lupus familiaris; conditions: in vivo
[8] = Volume of distribution at steady state in CD-1 mouse at 100 mg/kg, po or 3 mg/kg, iv measured upto 24 hrs; format: ADME, organism-based; conditions: in vivo
[9] = Half-life in Sprague-Dawley rat at 3 mg/kg, iv measured upto 24 hrs; format: ADME, organism-based; conditions: in vivo
[10] = Oral bioavailability in Beagle dog at 10 mg/kg measured upto 24 hrs; format: ADME, organism-based, Canis lupus familiaris; conditions: in vivo
[11] = Drug uptake in NOD.CB17-Prkdcscid/NCrCr mouse xenografted with ER-/HER+ human HCC1954 cells harboring PI3Kalpha H1047R mutant at 60 to 120 mg/kg, ip administered as single dose and measured upto 8 hrs; format: ADME, organism-based; conditions: in vivo, dose 60-120 mg/kg
[12] = Oral bioavailability in CD-1 mouse at 100 mg/kg measured upto 24 hrs; format: ADME, organism-based; conditions: in vivo
[13] = Volume of distribution at steady state in Sprague-Dawley rat at 100 mg/kg, po or 3 mg/kg, iv measured upto 24 hrs; format: ADME, organism-based; conditions: in vivo
[14] = In vivo inhibition of AKT phosphorylation in NOD.CB17-Prkdcscid/NCrCr mouse xenografted with ER-/HER+ human HCC1954 cells harboring PI3Kalpha H1047R mutant at 60 mg/kg, ip administered as single dose and measured after 8 hrs by immunoblotting analysis relative to control; format: functional
Method in brief: (§2)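 HCC1954 tumor-bearing mice received a single IP dose of 60 or 120 mg/kg. Tumor pAKT modulation was measured at 1 h and 8 h post dose, relative to control.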

[15] = Oral bioavailability in Sprague-Dawley rat at 100 mg/kg measured upto 24 hrs; format: ADME, organism-based; conditions: in vivo
[16] = In vivo inhibition of AKT phosphorylation in NOD.CB17-Prkdcscid/NCrCr mouse xenografted with ER-/HER+ human HCC1954 cells harboring PI3Kalpha H1047R mutant at 120 mg/kg, ip administered as single dose and measured after 8 hrs by immunoblotting analysis relative to control; format: functional; method in brief: as §2
HCC1954 [17] = experiment: Antitumor activity against ER-/HER2+ human HCC1954 cells harboring endogenous PI3Kalpha H1047R mutant xenografted in NOD.CB17-Prkdcscid/NCrCr mouse assessed as tumor growth inhibition at 100 mg/kg, ip administered once a day for 14 days relative to control; format: functional; conditions: HCC1954, 336 h, time 14 day, read-out: TGI; method in brief: as §1
[18] = target: T1, Phosphatidylinositol 4,5-bisphosphate 3-kinase catalytic subunit alpha isoform; experiment: Inhibition of recombinant N-terminal 6-His tagged full length human PI3Kalpha H1047R mutant using PIP2diC8 and PIP2:PS as substrate incubated for 1 hrs in presence of ATP by fluorescence based plate reader analysis
Homo sapiens = species on record: Homo sapiens; experiment: Selectivity ratio of IC50 for inhibition of recombinant N-terminal 6-His tagged full length human wildtype PI3Kalpha to IC50 for inhibition of recombinant N-terminal 6-His tagged full length human PI3Kalpha H1047R mutant
[19] = target: T1, Phosphatidylinositol 4,5-bisphosphate 3-kinase catalytic subunit alpha isoform

T1 sequence (P42336 whole entry H1047R, canonical isoform): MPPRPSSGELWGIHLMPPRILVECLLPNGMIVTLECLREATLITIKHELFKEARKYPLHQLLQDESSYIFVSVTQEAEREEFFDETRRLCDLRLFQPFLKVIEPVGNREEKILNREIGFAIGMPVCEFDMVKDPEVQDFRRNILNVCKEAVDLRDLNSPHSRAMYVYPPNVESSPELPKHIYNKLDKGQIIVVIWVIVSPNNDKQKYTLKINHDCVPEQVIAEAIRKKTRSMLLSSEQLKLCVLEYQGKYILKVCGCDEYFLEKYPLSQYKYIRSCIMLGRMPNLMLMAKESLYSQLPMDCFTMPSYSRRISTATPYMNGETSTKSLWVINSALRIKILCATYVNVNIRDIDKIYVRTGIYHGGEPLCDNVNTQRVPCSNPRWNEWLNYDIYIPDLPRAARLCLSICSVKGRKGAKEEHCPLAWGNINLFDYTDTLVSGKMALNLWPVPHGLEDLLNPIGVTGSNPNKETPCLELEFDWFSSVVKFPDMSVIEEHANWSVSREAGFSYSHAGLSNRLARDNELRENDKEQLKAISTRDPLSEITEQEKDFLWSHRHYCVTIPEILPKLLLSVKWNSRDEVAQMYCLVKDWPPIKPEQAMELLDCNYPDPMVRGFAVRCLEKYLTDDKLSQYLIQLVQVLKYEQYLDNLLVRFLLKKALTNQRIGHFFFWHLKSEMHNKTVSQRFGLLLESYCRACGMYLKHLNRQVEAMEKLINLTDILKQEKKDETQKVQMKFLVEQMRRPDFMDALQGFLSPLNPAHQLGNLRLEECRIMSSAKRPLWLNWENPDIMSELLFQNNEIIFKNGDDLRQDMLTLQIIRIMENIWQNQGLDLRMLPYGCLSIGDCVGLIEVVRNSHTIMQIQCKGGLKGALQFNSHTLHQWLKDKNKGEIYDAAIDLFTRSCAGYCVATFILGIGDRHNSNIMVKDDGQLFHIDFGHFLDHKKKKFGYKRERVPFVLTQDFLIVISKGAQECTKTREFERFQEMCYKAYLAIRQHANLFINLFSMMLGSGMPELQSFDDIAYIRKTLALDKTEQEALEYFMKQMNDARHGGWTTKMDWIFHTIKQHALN

Row | SMILES | CLint scaled [1] | IC50 (SK-BR-3) | IC50 (T47D) | also measured
1 | Cc1cc(C(C)Nc2ccccc2C(=O)O)c2nc(N3CCC(C)(C)CC3)n(C)c(=O)c2c1 (centres undefined) |  | > 10000 nM | 6240 nM | Ratio IC50 [2]: 2
2 | Cc1cc([C@@H](C)Nc2cccc(F)c2C(=O)O)c2nc(N3CCC(F)(F)CC3)c(C#N)c(=O)n2c1 |  |  | 566 nM | 
3 | Cc1cc([C@@H](C)Nc2ccc(Cl)nc2C(=O)O)c2nc(N3CCC(F)(F)CC3)c(C#N)c(=O)n2c1 |  |  | 304 nM | 
4 | Cc1cc([C@@H](C)Nc2ccccc2C(=O)O)c2nc(N3CC4CC(C3)C4(F)F)c(C#N)c(=O)n2c1 | 39 mL/min/kg | > 10000 nM | 71 nM | 
5 | Cc1cc([C@@H](C)Nc2ccccc2C(=O)O)c2oc(N3CCCCC3)cc(=O)c2c1 |  |  |  | IC50 [18]: < 500 nM; Ratio IC50 (Homo sapiens): 13.5
6 | Cc1cc([C@@H](C)Nc2cscc2C(=O)O)c2nc(N3CCC(F)(F)CC3)c(C#N)c(=O)n2c1 |  |  | 183 nM | 
7 | Cc1ccccc1C1NC(=O)c2cc(NC3COC3)cc(NC(=O)c3csc4ccccc34)c21 (centres undefined) |  |  |  | IC50 [19]: ≤ 100 nM
8 | Cc1cc([C@@H](C)Nc2ccc(Cl)cc2C(=O)O)c2nc(N3CCC(F)(F)CC3)c(C#N)c(=O)n2c1 |  |  | 627 nM | 
9 | Cc1cc([C@@H](C)Nc2nccnc2C(=O)O)c2nc(N3CCC(F)(F)CC3)c(C#N)c(=O)n2c1 |  |  | 3720 nM | 
10 | Cc1cc(C(C)Nc2ccccc2C(=O)O)c2nc(N3CCCCC3)ncc2c1 (centres undefined) |  | > 10000 nM | > 10000 nM | 
11 | Cc1cc([C@@H](C)Nc2ccccc2C(=O)O)c2oc(N3CCC(C)(C)CC3)c(C)c(=O)c2c1 |  | 9080 nM | 160 nM | Ratio IC50 [2]: 57

Now from value to molecule, other results behind:

Row | CLint scaled [1] | SMILES | IC50 (SK-BR-3) | IC50 (T47D) | also measured
12 | 340 mL/min/kg | Cc1cc([C@@H](C)Nc2ccccc2C(=O)O)c2nc(N3CCCCC3)c(C)c(=O)n2c1 | > 10000 nM | 120 nM | Ratio IC50 [2]: 83
13 | 181 mL/min/kg | Cc1cc([C@@H](C)Nc2ccccc2C(=O)O)c2nc(N3CCCCC3)cc(=O)n2c1 | > 10000 nM | 1110 nM | IC50 [3]: 411 nM; Ratio IC50 [2]: 9
14 | 12 mL/min/kg | Cc1cc([C@@H](C)Nc2ccccc2C(=O)O)c2nc(C3CCC(F)(F)CC3)c(C#N)c(=O)n2c1 | > 10000 nM | 246 nM | 
15 | 29 mL/min/kg | Cc1cc([C@@H](C)Nc2ccccc2C(=O)O)c2nc(N3CCC(F)(F)CC3)c(C#N)c(=O)n2c1 | 8970 nM | 48 nM | t1/2 [4]: 2 h; t1/2 [5]: 0.7 h; Activity (HCC1954 [6]): -34%; inhibition (Mus musculus): inactive; Vdss [7]: 1.5 L/kg; Vdss [8]: 13.6 L/kg; t1/2 [9]: 3.5 h; F [10]: 7%; IC50 [3]: 73 nM; Drug uptake [11]: Active; F [12]: 48%; Vdss [13]: 4.8 L/kg; inhibition in vivo at 60 mg/kg [14]: 42%; F [15]: 57%; inhibition in vivo at 120 mg/kg [16]: 81%; inhibition in vivo at 100 mg/kg (HCC1954 [17]): 88%
16 | 118 mL/min/kg | Cc1cc([C@@H](C)Nc2ccccc2C(=O)O)c2nc(N3CC4(C3)CC(F)(F)C4)c(C#N)c(=O)n2c1 | > 10000 nM | > 10000 nM | 
17 | 76 mL/min/kg | Cc1cc([C@@H](C)Nc2ccccc2C(=O)O)c2nc(N3CCC(C)(C)CC3)c(C#N)c(=O)n2c1 | > 10000 nM | 151 nM | 
18 | 24 mL/min/kg | Cc1cc([C@@H](C)Nc2ccccc2C(=O)O)c2nc(N3CC(F)(F)C3)c(C#N)c(=O)n2c1 | > 10000 nM | 56 nM | 
19 | 78 mL/min/kg | Cc1cc([C@@H](C)Nc2ccccc2C(=O)O)c2nc(N3CCCC3)c(C#N)c(=O)n2c1 | > 10000 nM | 135 nM | 
20 | 5 mL/min/kg | Cc1cc([C@@H](C)Nc2ccccc2C(=O)O)c2nc(N3CCS(=O)(=O)CC3)c(C#N)c(=O)n2c1 | > 10000 nM | > 10000 nM | 
21 | 79 mL/min/kg | Cc1cc([C@@H](C)Nc2ccccc2C(=O)O)c2nc(N3CCCCC3)c(C#N)c(=O)n2c1 | 9940 nM | 86 nM | 
22 | 862 mL/min/kg | Cc1cc([C@@H](C)Nc2ccccc2C(=O)O)c2nc(N3CCCCC3)c(F)c(=O)n2c1 |  |  | 
